According to ChEMBL document CHEMBL2331279, “Rational design and synthesis of 4-substituted 2-pyridin-2-ylamides with inhibitory effects on SH2 domain-containing inositol 5'-phosphatase 2 (SHIP2)” (Eur J Med Chem, 2013):
Active and inactive are the calls of the source. No cut-off for these calls is given here.

Key:
[1] = test system: Mus musculus; assay: Toxicity in C57BL/6J mouse assessed as effect on glucose tolerance at 300 mg/kg, po bid for 13 days by glucose tolerance test; assay type: organism-based; set-up: dose 300 mg/kg, route oral; conditions: in vivo, 312 h
In short: (§1)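 Male mice, 8 weeks old, dosed orally twice daily with 300 mg/kg in 0.5% methylcellulose, or vehicle, for 13 days (C57BL/6J) or 10 days (db/db). After a 6 h fast, glucose 2 g/kg given ip. Tail-vein blood sampled at set times and plasma glucose measured by glucometer. AUC calculated. Mean ± SE, n=5-8; ANOVA with Bonferroni test versus vehicle.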

[2] = test system: Mus musculus; assay: Toxicity in db/db mouse assessed as epididymal white adipose tissue weight at 300 mg/kg, po bid for 12 to 13 days measured on day 12 to 13 (reference value: 1.82 +/-0.1 gms); assay type: organism-based; set-up: dose 300 mg/kg, route oral; conditions: in vivo
[3] = test system: Mus musculus; assay: Toxicity in db/db mouse assessed as food intake at 300 mg/kg, po bid for 12 to 13 days measured on day 10 (reference value: 6.06 +/-0.36 gms/day); assay type: organism-based; set-up: dose 300 mg/kg, route oral; conditions: in vivo
[4] = test system: Mus musculus; assay: Toxicity in db/db mouse assessed as liver weight at 300 mg/kg, po bid for 12 to 13 days measured on day 12 to 13 (reference value: 1.57 +/-0.04 gms); assay type: organism-based; set-up: dose 300 mg/kg, route oral; conditions: in vivo
[5] = test system: Mus musculus; assay: Toxicity in C57BL/6J mouse assessed as serum insulin level at 300 mg/kg, po bid for 12 to 13 days measured on day 15 (reference value: 0.25 +/-0.11 ng/ml); assay type: organism-based; set-up: dose 300 mg/kg, route oral; conditions: in vivo
[6] = test system: Mus musculus; assay: Toxicity in C57BL/6J mouse assessed as fasting plasma glucose level at 300 mg/kg, po bid for 12 to 13 days measured on day 15 (reference value: 78 +/-6 mg/dl); assay type: organism-based; set-up: dose 300 mg/kg, route oral; conditions: in vivo
[7] = test system: Mus musculus; assay: Toxicity in C57BL/6J mouse assessed as liver weight at 300 mg/kg, po bid for 12 to 13 days measured on day 15 (reference value: 0.74 +/-0.03 gms); assay type: organism-based; set-up: dose 300 mg/kg, route oral; conditions: in vivo
[8] = test system: Mus musculus; assay: Toxicity in C57BL/6J mouse assessed as epididymal white adipose tissue weight at 300 mg/kg, po bid for 12 to 13 days measured on day 15 (reference value: 0.03 +/-0.0 gms); assay type: organism-based; set-up: dose 300 mg/kg, route oral; conditions: in vivo
[9] = test system: Mus musculus; assay: Toxicity in C57BL/6J mouse assessed as food intake at 300 mg/kg, po bid for 12 to 13 days measured on day 10 (reference value: 3.72 +/-0.23 gms/day); assay type: organism-based; set-up: dose 300 mg/kg, route oral; conditions: in vivo
[10] = test system: Mus musculus; assay: Toxicity in C57BL/6J mouse assessed as body weight at 300 mg/kg, po bid for 12 to 13 days measured on day 10 (reference value: 23.2 +/-0.4 gms); assay type: organism-based; set-up: dose 300 mg/kg, route oral; conditions: in vivo
[11] = test system: Mus musculus; assay: Antidiabetic activity in db/db mouse assessed as fasting plasma glucose level at 300 mg/kg, po bid for 12 to 13 days measured on day 12 to 13 (reference value: 106 +/-6 mg/dl); assay type: functional
[12] = target: T1, Phosphatidylinositol 3,4,5-trisphosphate 5-phosphatase 2 (Mus musculus) (UniProt Q6P549); assay: Inhibition of SHIP2 in TNF alpha-treated mouse 3T3L1 cells assessed as potentiation of insulin-stimulated Akt phosphorylation at Thr308 at 10 uM treated for 15 mins after TNF alpha challenge for 16 hrs and prior to insulin stimulation measured after 2 hrs by Western blot analysis relative to untreated control; assay type: cell-based; conditions: 3T3-L1
T1 sequence (whole entry): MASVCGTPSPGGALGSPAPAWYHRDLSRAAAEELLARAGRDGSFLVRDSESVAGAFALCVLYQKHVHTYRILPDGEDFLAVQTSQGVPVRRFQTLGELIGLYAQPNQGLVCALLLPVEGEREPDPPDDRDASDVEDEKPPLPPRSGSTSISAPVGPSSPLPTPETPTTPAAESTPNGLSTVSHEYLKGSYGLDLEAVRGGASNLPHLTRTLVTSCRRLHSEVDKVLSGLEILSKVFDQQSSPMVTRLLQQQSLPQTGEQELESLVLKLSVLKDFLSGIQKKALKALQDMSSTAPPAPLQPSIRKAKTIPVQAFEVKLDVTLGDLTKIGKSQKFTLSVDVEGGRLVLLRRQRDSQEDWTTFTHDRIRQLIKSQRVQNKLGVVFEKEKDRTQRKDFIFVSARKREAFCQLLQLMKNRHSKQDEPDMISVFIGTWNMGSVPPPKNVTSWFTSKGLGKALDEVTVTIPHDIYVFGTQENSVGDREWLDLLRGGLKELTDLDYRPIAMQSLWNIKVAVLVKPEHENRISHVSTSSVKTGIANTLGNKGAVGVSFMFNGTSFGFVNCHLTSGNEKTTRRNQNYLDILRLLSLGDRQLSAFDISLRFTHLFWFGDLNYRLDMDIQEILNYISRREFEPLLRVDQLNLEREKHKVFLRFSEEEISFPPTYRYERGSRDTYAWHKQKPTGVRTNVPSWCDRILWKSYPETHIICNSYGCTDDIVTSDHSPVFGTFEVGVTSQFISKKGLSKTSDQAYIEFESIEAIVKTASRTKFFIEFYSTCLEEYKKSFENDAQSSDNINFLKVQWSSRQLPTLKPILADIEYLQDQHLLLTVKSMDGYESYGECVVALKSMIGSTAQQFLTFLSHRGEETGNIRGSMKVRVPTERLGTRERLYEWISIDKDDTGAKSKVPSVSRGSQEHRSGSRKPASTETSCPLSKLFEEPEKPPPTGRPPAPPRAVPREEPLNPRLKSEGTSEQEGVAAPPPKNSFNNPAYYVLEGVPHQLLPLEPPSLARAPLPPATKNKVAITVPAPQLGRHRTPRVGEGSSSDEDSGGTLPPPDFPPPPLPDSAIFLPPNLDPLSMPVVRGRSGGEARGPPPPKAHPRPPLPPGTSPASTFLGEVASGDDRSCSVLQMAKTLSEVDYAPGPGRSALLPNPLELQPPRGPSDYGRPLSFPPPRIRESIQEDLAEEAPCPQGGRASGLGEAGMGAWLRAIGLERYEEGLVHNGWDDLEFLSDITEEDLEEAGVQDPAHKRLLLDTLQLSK
In short: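 3T3-L1 fibroblasts differentiated into adipocytes, then serum-starved 16 h with TNFα 20 ng/mL. Treated with compound 10 µM or 0.1% DMSO for 15 min, then stimulated with 17 nM insulin at 37 °C for 2 h. Cells lysed on ice at pH 7.5 and Thr308 phospho-Akt measured by western blot. Results given as fold change versus TNFα+insulin control. Mean ± SE.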

[13] = test system: Mus musculus; assay: Decrease in glucose-6-phosphatase gene expression in db/db mouse liver at 300 mg/kg, po bid for 12 to 13 days by real time RT-PCR analysis; assay type: functional, organism-based; set-up: dose 300 mg/kg
In short: (§2)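 db/db mice dosed orally twice daily with 300 mg/kg or vehicle for 12-13 days, then fasted overnight and liver removed. Gluconeogenic gene mRNA measured by SYBR-green real-time PCR and expressed as fold change versus vehicle. Mean ± SE, n=7-8; ANOVA with Bonferroni test.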

[14] = test system: Mus musculus; assay: Decrease in PEPCK gene expression in db/db mouse liver at 300 mg/kg, po bid for 12 to 13 days by real time RT-PCR analysis; assay type: functional, organism-based; set-up: dose 300 mg/kg; in short: as §2
[15] = test system: Mus musculus; assay: Antidiabetic activity in db/db mouse assessed as decrease in glucose area under curve at 300 mg/kg, po bid for 10 days by glucose tolerance test relative vehicle treated control; assay type: functional; conditions: 240 h; in short: as §1
[16] = test system: Mus musculus; assay: Antidiabetic activity in db/db mouse assessed as decrease in glucose intolerance at 300 mg/kg, po bid for 10 days by glucose tolerance test; assay type: functional, organism-based; set-up: dose 300 mg/kg; in short: as §1

Row | fold change (FC) [12] | Structure (SMILES) | Activity [1] | Activity [2] | Activity [3] | Activity [4] | Activity [5] | Activity [6] | Activity [7] | Activity [8] | Activity [9] | Activity [10] | Activity [11] | inhibition [13] | inhibition [14] | inhibition in vivo at 300 mg/kg [15] | inhibition [16]
1 | 1.3 | O=C(Cc1c(F)cccc1F)Nc1cc(OCc2ccc(Cl)cc2)ccn1 | Non-toxic | 1.86 g | 5.34 g/day | 1.67 g | 0.21 ng/mL | 88 mg/dL | 0.86 g | 0.02 g | 3.94 g/day | 23.4 g | 83 mg/dL | Active | Active | 16% | Active
2 | 1.2 | C[C@H](NC(=O)c1sccc1OCc1ccc(Cl)cc1)c1ccccc1 | Non-toxic | 1.75 g | 6.5 g/day | 1.8 g | 0.1 ng/mL | 87 mg/dL | 0.73 g | 0.02 g | 4.1 g/day | 23 g | 77 mg/dL | Active | Active | 14% | Active
